Measurements as given in PMC4355043 (Bioorganic & medicinal chemistry letters, 2014).

Experiments:
Assay type in all cases: cell-based
[1] = tested on: amphotropic murine leukemia virus (AMLV) Env pseudotyped HIV-1 virus; details: result in words
[2] = tested on: HIV-1 91US004 (subtype B); test: replication of fully infectious virus in primary human PBMCs, isolate 91US004; details: isolate 91US004, subtype B
Summary of the method: (§1)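 Primary human PBMCs infected with fully infectious isolates from HIV-1 subtypes A, B, C and D, plus one HIV-2 isolate, to measure inhibition of viral replication. Toxicity to the same PBMCs was assessed concomitantly with an MTS assay. IC50 is the half-maximal inhibitory concentration and TC50 the half-maximal toxic concentration. Antiviral index is calculated as TC50/IC50.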

[3] = tested on: HIV-1 99UG_A07412M1 (subtype D); details: isolate 99UG_A07412M1, subtype D
Summary of the method: as §1

[4] = tested on: primary human peripheral blood mononuclear cells (PBMCs); test: toxicity to PBMCs using an MTS assay; details: run concomitantly with each isolate
Summary of the method: as §1

[5] = tested on: HIV-1 92UG037 (subtype A); test: replication of fully infectious virus in primary human PBMCs, isolate 92UG037; details: isolate 92UG037, subtype A
[6] = tested on: HIV-2CDC310319; test: replication of fully infectious virus in primary human PBMCs, HIV-2 isolate; details: result in words
Summary of the method: as §1

[7] = tested on: HIV-1 94US_33931 N (subtype B); details: isolate 94US_33931 N
Summary of the method: as §1

[8] = tested on: HIV-1 98US_MSC5016 (subtype C); details: isolate 98US_MSC5016, subtype C

SMILES | inhibition of AMLV-pseudotyped HIV-1 (specificity) [1] | Antiviral index (TC50/IC50) [2] | Antiviral index (TC50/IC50) [3] | C50 (half-maximal toxic concentration) [4] | Antiviral index (TC50/IC50) [5] | effect on the replication of an HIV-2 isolate [6] | Antiviral index (TC50/IC50) [7] | Antiviral index (TC50/IC50) [8]
COc1cnc(Cl)c2[nH]cc(C(=O)C(=O)N3CC4CN(C(=O)c5ccccc5)CC4C3)c12 (stereo not drawn) [SC07] | no inhibition | – | – | – | – | – | – | –
COc1ncc(OC)c2c(C(=O)C(=O)N3CC4CN(C(=O)c5ccccc5)CC4C3)c[nH]c12 (stereo not drawn) [SC08] | no inhibition | – | – | – | – | – | – | –
COc1cnc(-n2cnc(C)n2)c2[nH]cc(C(=O)C(=O)N3CC4CN(C(=O)C5=CCCCC5)CC4C3)c12 (stereo not drawn) [SC26] | – | >513 | >204 | >100 MM | >3.97 | no effect | > 166,666 | >25.6
